In ChEMBL document CHEMBL1148762, “Lysosome and HER3 (ErbB3) selective anticancer agent kahalalide F: semisynthetic modifications and antifungal lead-exploration studies” (J Med Chem, 2007):
pIC50: −log10 of the molar value. Converted amounts (≈) assume the structure as drawn. The source made the active and inactive calls. No cut-off for these calls is given here.

Columns and labels:
Fusarium oxysporum [1] = test: Antimicrobial activity against Fusarium oxysporum at 0.3 uM after 72 hrs by microtiter assay; format: functional
Method in brief: (§1)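 96-well microdilution broth assay with conidia (3 × 10^5 conidia/mL, harvested from 7-day PDA cultures and filtered) against F. oxysporum, F. proliferatum and F. solani at 0.3, 3 and 30 µM. Plates were held at 24 ± 1 °C under a 12 h photoperiod. Growth was read at 620 nm at 24, 48 and 72 h and reported as percent inhibition from mean absorbance with standard error.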

Fusarium proliferatum [2] = test: Antimicrobial activity against Fusarium proliferatum at 3 uM after 48 hrs by microtiter assay; format: functional; method in brief: as §1
Fusarium solani [3] = test: Antimicrobial activity against Fusarium solani at 0.3 uM after 72 hrs by microtiter assay; format: functional; method in brief: as §1
Fusarium solani [4] = test: Antimicrobial activity against Fusarium solani at 3 uM after 72 hrs by microtiter assay; format: functional; method in brief: as §1
Fusarium solani [5] = test: Antimicrobial activity against Fusarium solani at 0.3 uM after 48 hrs by microtiter assay; format: functional; method in brief: as §1
NCI-H322M = test: Cytotoxicity against human NCI-H322M cells; format: functional
Method in brief: (§2)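 NCI Developmental Therapeutics Program cell panel. GI50 is the concentration that reduces growth of treated cells to half that of untreated controls. TGI is the concentration that completely halts growth.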

Fusarium oxysporum [6] = test: Antimicrobial activity against Fusarium oxysporum at 3 uM after 48 hrs by microtiter assay; format: functional; method in brief: as §1
Fusarium oxysporum [7] = test: Antimicrobial activity against Fusarium oxysporum at 30 uM after 72 hrs by microtiter assay; format: functional; method in brief: as §1
Fusarium solani [8] = test: Antimicrobial activity against Fusarium solani at 30 uM after 72 hrs by microtiter assay; format: functional; method in brief: as §1
DU-145 = test: Cytotoxicity against human DU145 cells; format: functional; method in brief: as §2
[9] = test system: Mycobacterium tuberculosis; test: Antibacterial activity against Mycobacterium tuberculosis H37Rv at 16 ug/mL by micro plate alamar blue assay; format: functional
Method in brief: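 M. tuberculosis H37Rv ATCC 27294 grown in BACTEC 12B medium; microplate Alamar blue assay (MABA). Primary screen at a single concentration of 16 µg/mL, read as percent inhibition.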

Aspergillus fumigatus = test: Antimicrobial activity against Aspergillus fumigatus ATCC 90906; format: functional, organism-based
Fusarium oxysporum [10] = test: Antimicrobial activity against Fusarium oxysporum at 0.3 uM after 48 hrs by microtiter assay; format: functional; method in brief: as §1
HT-29 = test: Cytotoxicity against human HT29 cells; format: functional; method in brief: as §2
RPMI-8226 = test: Cytotoxicity against human RPMI8226 cells; format: functional; method in brief: as §2
Fusarium solani [11] = test: Antimicrobial activity against Fusarium solani at 3 uM after 48 hrs by microtiter assay; format: functional; method in brief: as §1
Fusarium proliferatum [12] = test: Antimicrobial activity against Fusarium proliferatum at 3 uM after 72 hrs by microtiter assay; format: functional; method in brief: as §1
Fusarium solani [13] = test: Antimicrobial activity against Fusarium solani at 30 uM after 48 hrs by microtiter assay; format: functional; method in brief: as §1
KM12 = test: Cytotoxicity against human KM12 cells; format: functional; method in brief: as §2
Fusarium proliferatum [14] = test: Antimicrobial activity against Fusarium proliferatum at 0.3 uM after 72 hrs by microtiter assay; format: functional; method in brief: as §1
ACHN = test: Cytotoxicity against human ACHN cells; format: functional; method in brief: as §2
Fusarium oxysporum [15] = test: Antimicrobial activity against Fusarium oxysporum at 30 uM after 48 hrs by microtiter assay; format: functional; method in brief: as §1
Fusarium proliferatum [16] = test: Antimicrobial activity against Fusarium proliferatum at 0.3 uM after 48 hrs by microtiter assay; format: functional; method in brief: as §1
Cryptococcus neoformans = test: Antimicrobial activity against Cryptococcus neoformans ATCC 90113; format: functional, organism-based
HCC 2998 = test: Cytotoxicity against human HCC2998 cells; format: functional; method in brief: as §2
Fusarium oxysporum [17] = test: Antimicrobial activity against Fusarium oxysporum at 3 uM after 72 hrs by microtiter assay; format: functional; method in brief: as §1
Hs-578T = test: Cytotoxicity against human HS578T cells; format: functional; method in brief: as §2
A549 = test: Cytotoxicity against human A549 cells; format: functional; method in brief: as §2
Candida albicans = test: Antimicrobial activity against Candida albicans ATCC 90028; format: functional, organism-based
[18] = test system: Mycobacterium intracellulare; test: Antimicrobial activity against Mycobacterium intracellular ATCC 23068; format: functional, organism-based
UACC-257 = test: Cytotoxicity against human UACC257 cells; format: functional; method in brief: as §2
COLO 205 = test: Cytotoxicity against human COLO205 cells; format: functional; method in brief: as §2
Fusarium proliferatum [19] = test: Antimicrobial activity against Fusarium proliferatum at 30 uM after 72 hrs by microtiter assay; format: functional; method in brief: as §1
Fusarium proliferatum [20] = test: Antimicrobial activity against Fusarium proliferatum at 30 uM after 48 hrs by microtiter assay; format: functional; method in brief: as §1
HCT-15 = test: Cytotoxicity against human HCT15 cells; format: functional; method in brief: as §2
SK-OV-3 = test: Cytotoxicity against human SK-OV3 cells; format: functional; method in brief: as §2
SNB-75 = test: Cytotoxicity against human SNB75 cells; format: functional; method in brief: as §2
PC-3 = test: Cytotoxicity against human PC3 cells; format: functional; method in brief: as §2
Fusarium proliferatum [21] = test: Fungistatic activity against Fusarium proliferatum at 30 uM after 72 hrs by microtiter plate assay; format: functional, organism-based
Method in brief: (§3)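 Conidia come from 7-day potato dextrose agar cultures, filtered and set photometrically (625 nm) to 3 × 10^5 conidia/mL. They are exposed to compound at 30 µM in 96-well microdilution broth at 24 ± 1 °C under a 12 h photoperiod. After 72 h, 20 µL per well is subcultured on drug-free potato dextrose agar at 28 °C for 3 days. No regrowth is scored fungicidal; regrowth is scored fungistatic.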

Fusarium oxysporum [22] = test: Fungistatic activity against Fusarium oxysporum at 30 uM after 72 hrs by microtiter plate assay; format: functional, organism-based; method in brief: as §3
Fusarium solani [23] = test: Fungicidal activity against Fusarium solani at 30 uM after 72 hrs by microtiter assay; format: functional, organism-based
Method in brief: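 After 72 h of microtiter broth exposure at 30 µM, 20 µL from each well was plated onto compound-free potato dextrose agar and incubated 3 days at 28 °C. No regrowth was scored fungicidal; regrowth was scored fungistatic.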

Leishmania donovani = test: Antiparasitic activity against Leishmania donovani; format: functional, organism-based
[24] = test system: Mycobacterium tuberculosis; test: Antibacterial activity against Mycobacterium tuberculosis H37Rv by micro plate alamar blue assay; format: functional

## C/C=C1\NC(=O)[C@H](Cc2ccccc2)NC(=O)[C@@H](C(C)C)NC(=O)[C@@H]([C@@H](C)CC)NC(=O)[C@H](NC(=O)[C@H](NC(=O)[C@H](CCCNCc2ccncc2)NC(=O)[C@H]2CCCN2C(=O)[C@H](NC(=O)[C@@H](NC(=O)[C@@H](NC(=O)[C@H](NC(=O)CCCC(C)C)C(C)C)[C@@H](C)O)C(C)C)C(C)C)[C@@H](C)CC)[C@@H](C)OC(=O)[C@H](C(C)C)NC1=O
Fusarium oxysporum [1]
  inhibition at 0.3 µM: 0%
Fusarium proliferatum [2]
  inhibition at 3 µM: 0%
Fusarium solani [3]
  inhibition at 0.3 µM: 0%
Fusarium solani [4]
  inhibition at 3 µM: 0%
Fusarium solani [5]
  inhibition at 0.3 µM: 0%
NCI-H322M
  GI50: 131 nM
  TGI: 238 nM
Fusarium oxysporum [6]
  inhibition at 3 µM: 0%
Fusarium oxysporum [7]
  inhibition at 30 µM: 91.2%
Fusarium solani [8]
  inhibition at 30 µM: 97.5%
DU-145
  GI50: 124 nM
  TGI: 266 nM
[9]
  inhibition at 16 µg/mL: 24%
Aspergillus fumigatus
  MFC: 20 µM (≈ 31.4 µg/mL)
  MIC: 10 µM (≈ 15.7 µg/mL)
Fusarium oxysporum [10]
  inhibition at 0.3 µM: 0%
HT-29
  GI50: 279 nM
RPMI-8226
  GI50: 638 nM
  TGI: 1890 nM
Fusarium solani [11]
  inhibition at 3 µM: 0%
Fusarium proliferatum [12]
  inhibition at 3 µM: 0%
Fusarium solani [13]
  inhibition at 30 µM: 99.2%
KM12
  GI50: 152 nM
Fusarium proliferatum [14]
  inhibition at 0.3 µM: 0%
ACHN
  GI50: 1280 nM
  TGI: 2320 nM
Fusarium oxysporum [15]
  inhibition at 30 µM: 98.2%
Fusarium proliferatum [16]
  inhibition at 0.3 µM: 0%
Cryptococcus neoformans
  MFC: 5 µM (≈ 7.85 µg/mL)
  MIC: 5 µM (≈ 7.85 µg/mL)
HCC 2998
  GI50: 236 nM
  TGI: 732 nM
Fusarium oxysporum [17]
  inhibition at 3 µM: 0%
Hs-578T
  GI50: 162 nM
  TGI: 444 nM
A549
  GI50: 189 nM
  TGI: 425 nM
Candida albicans
  MFC: > 20 µM
  MIC: > 20 µM
[18]
  MBC: > 20 µM
  MIC: > 20 µM
UACC-257
  GI50: 1310 nM
  TGI: 2430 nM
COLO 205
  GI50: 618 nM
Fusarium proliferatum [19]
  inhibition at 30 µM: 95.3%
Fusarium proliferatum [20]
  inhibition at 30 µM: 99.1%
HCT-15
  GI50: 492 nM
  TGI: 1560 nM
SK-OV-3
  GI50: 374 nM
  TGI: 1360 nM
SNB-75
  GI50: 1290 nM
  TGI: 2610 nM
PC-3
  GI50: 267 nM
  TGI: 973 nM

## C/C=C1\NC(=O)[C@H](Cc2ccccc2)NC(=O)[C@@H](C(C)C)NC(=O)[C@@H]([C@@H](C)CC)NC(=O)[C@H](NC(=O)[C@H](NC(=O)[C@H](CCCNCCCCCC)NC(=O)[C@H]2CCCN2C(=O)[C@@H](NC(=O)[C@H](NC(=O)[C@H](NC(=O)[C@@H](NC(=O)CCCC(C)C)C(C)C)[C@H](C)O)C(C)C)C(C)C)[C@@H](C)CC)[C@@H](C)OC(=O)[C@H](C(C)C)NC1=O
Fusarium proliferatum [21]
  Activity: Active
Fusarium oxysporum [22]
  Activity: Active
Fusarium solani [23]
  Activity: Active

## C/C=C1\NC(=O)[C@H](Cc2ccccc2)NC(=O)[C@@H](C(C)C)NC(=O)[C@@H]([C@@H](C)CC)NC(=O)[C@H](NC(=O)[C@H](NC(=O)[C@H](CCCNCc2cccs2)NC(=O)[C@H]2CCCN2C(=O)[C@H](NC(=O)[C@@H](NC(=O)[C@@H](NC(=O)[C@H](NC(=O)CCCC(C)C)C(C)C)[C@@H](C)O)C(C)C)C(C)C)[C@@H](C)CC)[C@@H](C)OC(=O)[C@H](C(C)C)NC1=O
Aspergillus fumigatus
  pIC50: 5.49
Cryptococcus neoformans
  pIC50: 5.72
Leishmania donovani
  IC50: 17 µg/mL (≈ 10.8 µM)
Candida albicans
  pIC50: 5.42
[18]
  pIC50: 4.92

## C/C=C1\NC(=O)[C@H](Cc2ccccc2)NC(=O)[C@@H](C(C)C)NC(=O)[C@@H]([C@@H](C)CC)NC(=O)[C@H](NC(=O)[C@H](NC(=O)[C@H](CCCN(CCCCCC)CCCCCC)NC(=O)[C@H]2CCCN2C(=O)[C@H](NC(=O)[C@@H](NC(=O)[C@@H](NC(=O)[C@H](NC(=O)CCCC(C)C)C(C)C)[C@@H](C)O)C(C)C)C(C)C)[C@@H](C)CC)[C@@H](C)OC(=O)[C@H](C(C)C)NC1=O
[9]
  inhibition at 16 µg/mL: 91%
Aspergillus fumigatus
  MFC: > 20 µM
  MIC: > 20 µM
Cryptococcus neoformans
  MFC: > 20 µM
  MIC: > 20 µM
[24]
  MIC: 9.4 µg/mL (≈ 5.71 µM)
Candida albicans
  MFC: > 20 µM
  MIC: > 20 µM
[18]
  MBC: > 20 µM
  MIC: > 20 µM

## CO[C@H]1/C=C/O[C@@]2(C)Oc3c(C)c(O)c4c(O)c(c(/C=N/N5CCN(C)CC5)c(O)c4c3C2=O)NC(=O)/C(C)=C\C=C\[C@H](C)[C@H](O)[C@@H](C)[C@@H](O)[C@@H](C)[C@H](OC(C)=O)[C@@H]1C [RIFAMPIN]
[9]
  inhibition at 16 µg/mL: 93%
[24]
  MIC: 0.08 µg/mL (≈ 0.0972 µM)

## C/C=C1\NC(=O)[C@H](Cc2ccccc2)NC(=O)[C@@H](C(C)C)NC(=O)[C@@H]([C@@H](C)CC)NC(=O)[C@H](NC(=O)[C@H](NC(=O)[C@H](CCCNCCCCCC)NC(=O)[C@H]2CCCN2C(=O)[C@H](NC(=O)[C@@H](NC(=O)[C@@H](NC(=O)[C@H](NC(=O)CCCC(C)C)C(C)C)[C@@H](C)O)C(C)C)C(C)C)[C@@H](C)CC)[C@@H](C)OC(=O)[C@H](C(C)C)NC1=O
Aspergillus fumigatus
  pIC50: 5.51
Cryptococcus neoformans
  pIC50: 5.71
Leishmania donovani
  IC50: 17 µg/mL (≈ 10.9 µM)
Candida albicans
  pIC50: 5.24
[18]
  pIC50: < 4.70

## C/C=C1\NC(=O)[C@H](Cc2ccccc2)NC(=O)[C@@H](C(C)C)NC(=O)[C@@H]([C@@H](C)CC)NC(=O)[C@H](NC(=O)[C@H](NC(=O)[C@H](CCCNCc2ccc(F)cc2)NC(=O)[C@H]2CCCN2C(=O)[C@@H](NC(=O)[C@H](NC(=O)[C@H](NC(=O)[C@@H](NC(=O)CCCC(C)C)C(C)C)[C@H](C)O)C(C)C)C(C)C)[C@@H](C)CC)[C@@H](C)OC(=O)[C@H](C(C)C)NC1=O
Fusarium proliferatum [21]
  Activity: Active
Fusarium oxysporum [22]
  Activity: Active
Fusarium solani [23]
  Activity: Active
